Results as given in article PMC9891086 (RSC Advances, 2023).

Key:
COX-2 = molecular target: T1, COX-2 (Homo sapiens, UniProt P35354); test: biochemical
T1 sequence (P35354 18-604): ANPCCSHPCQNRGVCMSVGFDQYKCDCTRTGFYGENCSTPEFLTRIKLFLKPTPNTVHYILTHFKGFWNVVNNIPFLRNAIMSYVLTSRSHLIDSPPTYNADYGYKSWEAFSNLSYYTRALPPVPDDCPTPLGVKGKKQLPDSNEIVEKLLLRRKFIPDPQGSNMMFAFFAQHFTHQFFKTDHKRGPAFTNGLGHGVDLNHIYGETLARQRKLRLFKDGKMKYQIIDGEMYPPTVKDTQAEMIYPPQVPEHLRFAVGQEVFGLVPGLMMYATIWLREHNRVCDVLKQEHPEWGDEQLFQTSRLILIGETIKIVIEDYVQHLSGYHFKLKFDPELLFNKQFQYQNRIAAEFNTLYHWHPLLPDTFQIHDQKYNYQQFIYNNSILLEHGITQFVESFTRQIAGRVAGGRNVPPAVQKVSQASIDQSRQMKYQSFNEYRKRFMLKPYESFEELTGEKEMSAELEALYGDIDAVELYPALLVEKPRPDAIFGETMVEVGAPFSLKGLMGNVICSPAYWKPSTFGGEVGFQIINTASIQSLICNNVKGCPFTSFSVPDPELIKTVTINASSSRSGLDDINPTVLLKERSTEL

HepG2 cells = test: MTT cytotoxic activity assay against HepG2 cells; type: cell-based; conditions: Homo sapiens, HepG2, 48 h, read-out: IC50 inhibitory effect on HepG2 cells
Method in brief: (§1)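 Cells seeded at 5 × 10^3 per well and grown 24 h, then exposed to a range of test compound concentrations for 48 h. Vehicle control was 0.1% DMSO and the positive control was adriamycin (10 μM). MTT was added from a 5 mg mL−1 stock for 4 h, and formazan was dissolved in DMSO. Viability was read at 490 nm, in three replicates per treatment.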

Caco-2 cells = test: MTT cytotoxic activity assay against Caco-2 cells; type: cell-based; conditions: Homo sapiens, Caco-2, 48 h, read-out: IC50 inhibitory effect on Caco-2 cells
Method in brief: as §1

SMILES: CCCCCCCCC/C=C\CCCCCCCCC(=O)O [Compound 1, cis-10-eicosaenoic acid]
- IC50 (COX-2): 10.8 ± 0.3 µM
- IC50 (HepG2 cells): 25 ± 1.08 µM

SMILES: CC[C@H](CC[C@@H](C)[C@H]1CC[C@H]2[C@@H]3CC(=O)C4=CC(=O)CC[C@]4(C)[C@H]3CC[C@]12C)C(C)C [Compound 3, stigmast-4-en-3,6-dione]
- IC50 (COX-2): 67.9 ± 6.21 µM

SMILES: COc1cc(O)c(C(C)=O)c(OC)c1 [Compound 5, xanthoxylin]
- IC50 (COX-2): 123 ± 10.5 µM
- IC50 (HepG2 cells): 8.21 ± 1.12 µM

SMILES: N[C@H]1CCC=C[C@H]1C(=O)O [Compound 14, (1R,6S)-6-aminocyclohex-2-ene-1-carboxylic acid]
- IC50 (COX-2): 19.3 ± 3.58 µM

SMILES: c1cncc([C@@H]2CCCCN2)c1 [Compound 15, anabasine]
- IC50 (COX-2): 150 ± 11 µM

SMILES: Oc1ccccc1CN1CCCC[C@H]1c1cccnc1 [Compound 16, (2S)-N-hydroxybenzylanabasine]
- IC50 (COX-2): 24.2 ± 1.2 µM

SMILES: O=c1cc[nH]c(=O)[nH]1 [Compound 21, uracil]
- IC50 (COX-2): 146 ± 11 µM
- IC50 (HepG2 cells): 78.5 ± 4.41 µM
- IC50 (Caco-2 cells): 86 ± 2.96 µM

SMILES: O=C1N[C@@H](O)C(O)=C1O [Compound 23, (S)-3,4,5-trihydroxy-1H-pyrrol-2 (5H)-one]
- IC50 (COX-2): 149 ± 10 µM

SMILES: OCc1ccccc1O[C@@H]1O[C@H](CO)[C@@H](O)[C@H](O)[C@H]1O [Compound 25, salicin]
- IC50 (COX-2): 162 ± 10 µM
